The values below come from ChEMBL document CHEMBL4837204, “Synthesis, biological, and photophysical studies of molecular rotor-based fluorescent inhibitors of the trypanosome alternative oxidase” (Eur J Med Chem, 2021).

One may read the EC50 as the midpoint of the concentration-response curve. Read a low EC50 as an effect from little substance. As usually defined, the IC50 is the concentration needed to halve the response being measured. In general, CC50 refers to the concentration that lowers cell viability or growth by half.

Data set [1] is described as follows: Selectivity index, ratio of CC50 cytotoxicity against HEK293T cells to EC50 for antitrypanosomal activity against bloodstream form of wild type Trypanosoma brucei brucei S427 trypomastigotes. The settings on record: human; read-out: Ratio CC50/EC50. It counts as toxicity, cell-based. The gist of the method:
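SI = CC50 on HEK 293T divided by EC50 on WT s427. For HEK 293T, cells adhered 24 h, were exposed 30 h, then given resazurin for 24 h (ex 530/em 590). For trypanosomes, cells were exposed 48 h, then given resazurin for 24 h (ex 544/em 590). Both values came from dose-response fits.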

In data set [2] the test system is Trypanosoma brucei brucei. The experiment in a line: Antitrypanosomal activity against bloodstream form of Trypanosoma brucei brucei AQP1-3 KO trypomastigotes incubated for 48 hrs by resazurin dye based fluorescence assay. It counts as functional, organism-based. In a few lines:
(§1)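 Bloodstream T. b. brucei in complete HMI-9 at 37 °C, 5% CO2, 2 × 10⁵ cells/mL, exposed to doubling dilutions of compound for 48 h. Resazurin was then added and cells were incubated a further 24 h. Fluorescence was read at ex 544/em 590 nm with a drug-free control and pentamidine as positive control. EC50 came from a variable-slope sigmoidal fit, at least 3 independent experiments.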
(In general: Resazurin is reduced to fluorescent resorufin, in cell work by metabolically active cells.)

Data set [3] deals with Alternative oxidase, mitochondrial (Trypanosoma brucei brucei, UniProt Q26710). Kind of data set: Inhibition of recombinant Trypanosoma brucei brucei alternative oxidase using ubiquinol as substrate preincubated for 2 mins followed by substrate addition by UV-Vis spectrophotometry. The gist of the method:
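Recombinant ΔMTS-TAO was preincubated for 2 min with varying inhibitor amounts at 25 °C in 50 mM Tris-HCl pH 7.4 with 0.05% octaethylene glycol monododecyl ether. The reaction was started with ubiquinol, and its oxidation was followed at 278 nm for 2 min. DMSO served as negative control and ascofuranone/SHAM as positive controls. IC50 came from residual activity versus inhibitor concentration.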

A short description of data set [4]: Resistance factor, ratio of EC50 for antitrypanosomal activity against drug resistant Trypanosoma brucei B48 to EC50 for antitrypanosomal activity against bloodstream form of wild type Trypanosoma brucei brucei S427 trypomastigotes. The class given is functional. The gist of the method: (§2)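 The assay used bloodstream forms in HMI-9 at 37 °C, 5% CO2, 2 × 10⁵ cells/mL, read at ex 544/em 590 nm. EC50 came from a variable-slope sigmoidal fit, at least 3 experiments.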

A short description of data set [5]: Resistance factor, ratio of EC50 for Antitrypanosomal activity against bloodstream form of Trypanosoma brucei brucei AQP1-3 KO trypomastigotes to EC50 for antitrypanosomal activity against bloodstream form of wild type Trypanosoma brucei brucei S427 trypomastigotes. The class given is functional. The gist of the method: as §2
Data set [6] relates to Trypanosoma brucei brucei. Kind of data set: Antitrypanosomal activity against bloodstream form of wild type Trypanosoma brucei brucei S427 trypomastigotes incubated for 48 hrs by resazurin dye based fluorescence assay. It counts as functional, organism-based. As to conditions: S427, 48 h; call rule not given here. The gist of the method: as §1
In data set [7] the test system is Trypanosoma brucei brucei. Kind of data set: Antitrypanosomal activity against drug resistant Trypanosoma brucei B48 incubated for 48 hrs by resazurin dye based fluorescence assay. The class given is functional, organism-based. The settings on record: B48, 48 h. In a few lines:
as §1

Data set [8] can be described thus: Cytotoxicity against HEK293T cells assessed as reduction in cell viability […] by resazurin dye based fluorescence assay. Set-up: species or system HEK-293T. The settings on record: human.
Data set [9] can be described thus: Drug localization in mitochondria of mouse MC3T3-E1 cells at 0.6 uM incubated for 30 mins by MTDR staining based single-photon excitation fluorescence analysis. It counts as ADME. The settings on record: mc3t3-e1, 0.5 h. The gist of the method: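 MC3T3-E1 preosteoblasts were grown in αMEM with 10% FBS, glutamine and pen/strep, then seeded at 25,000 cells/well on glass-bottom slides. Cells were preincubated with compound for 30 min at 37 °C, then given MitoTracker Deep Red (16 nM final) for 30 min. Confocal imaging used alternating excitation: 561 nm with detection at 580–630 nm, and 640 nm with detection at 650–720 nm.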

Data set [10] is described as follows: Drug localization in rat liver mitochondria. The class given is ADME. In a few lines: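 Rat liver was homogenised in 20 mM HEPES/250 mM sucrose, pH 7.4. After 800×g spins, mitochondria were enriched at 9000×g. Probe at 3 × 10⁻⁷ M was incubated with the mitochondrial suspension for 20 min at room temperature, then spun at 10,000×g for 10 min. Supernatant emission (ex 470 and 540 nm) was compared with probe in buffer alone to estimate the fraction partitioned into mitochondria.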

Data set [11] can be described thus: Drug localization in mitochondria of mouse MC3T3-E1 cells incubated for 30 mins by […] based two-photon excitation microscopy analysis. It counts as ADME. The settings on record: mc3t3-e1, 0.5 h.
Data set [12] is described as follows: Drug localization in mitochondria of Trypanosoma brucei brucei at 40 uM incubated for 60 mins by MTG dye based confocal microscopy analysis. It counts as ADME. The settings on record: 1 h. The gist of the method: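 Bloodstream T. b. brucei at 2 × 10⁶ cells/mL were given compound in complete HMI-9 for 1 h at 37 °C, 5% CO2. MitoTracker Green (100 nM final) was added for 10 min. Cells were then pelleted, PBS-washed and stained with Hoechst 33342 for 10 min in the dark. They were immobilised in PBS-primed CyGEL and imaged for overlap with MTG.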

Data set [13] is described as follows: Drug uptake in bloodstream form of wild type Trypanosoma brucei brucei S427 trypomastigotes assessed as increase in fluorescent signal at 0.2 uM measured by fluorimeter. It counts as ADME. The gist of the method: (§3)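 Mid-log bloodstream 427WT or aqp1-3 null cells were washed and resuspended at 10⁸ cells/mL in assay buffer. Fluorescence was read continuously at 37 °C, 5% CO2 (ex 544/em 620). After a background period, compound was added at the stated final concentration. Each trace averages 3 replicate wells on one plate.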

The nature of data set [14]: Drug uptake in bloodstream form of Trypanosoma brucei brucei AQP1-3 KO trypomastigotes at 0.2 to 2 uM measured after 1 hr by fluorimeter. It counts as ADME. The settings on record: dose 0.2-2 µM. The gist of the method:
as §3

Sequence of Alternative oxidase, mitochondrial (Q26710 whole entry): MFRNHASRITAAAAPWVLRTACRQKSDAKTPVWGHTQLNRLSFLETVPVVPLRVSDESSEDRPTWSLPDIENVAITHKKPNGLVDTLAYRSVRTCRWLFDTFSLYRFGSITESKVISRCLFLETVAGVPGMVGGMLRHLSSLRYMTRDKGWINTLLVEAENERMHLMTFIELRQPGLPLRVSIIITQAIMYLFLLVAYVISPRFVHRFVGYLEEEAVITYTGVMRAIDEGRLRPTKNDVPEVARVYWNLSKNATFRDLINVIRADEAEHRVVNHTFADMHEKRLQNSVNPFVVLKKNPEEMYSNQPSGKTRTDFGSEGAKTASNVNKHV

Turning to `Cc1cc[n+](CCCCCCCCCCCCCCOC(=O)c2c(O)cc(O)c(Cl)c2C)cc1`, the selectivity ratio in data set [1] turned out to be 182. Besides, the EC50 in data set [2] amounted to 190 nM; in data set [6], 240 nM; in data set [7], 220 nM. Besides, in data set [3], the IC50 was 720 nM. Also, the values for the Ratio EC50 in data set [4] and in [5] were 1.53 and 0.8, respectively. In addition, the 50% cytotoxic concentration (CC50) in [8] came out at 43700 nM.

Take `Cc1cc(O)cc(O)c1C(=O)OCCCCCCCCCCCCCC[n+]1ccc(/C=C/c2cc3c4c(c2O)CCCN4CCC3)cc1.[Br-]`: the Drug uptake entry in data set [9] is “Active”; in data set [10], 66%; in data set [11], “Active”; in data set [12] it was “Active”. For the same compound, in [1], the selectivity ratio was above 100. The EC50 came out at 1050 nM in [2], 1010 nM in data set [6] and 1190 nM in [7]. The IC50 in data set [3] turned out to be 360 nM. Further, the Ratio EC50 in data set [4] was found to be 1.17; in [5], 1.03. In data set [8], the CC50 is above 100000 nM.

In the case of `Cc1cc[n+](CCCCCCCCCCCCCCOC(=O)c2c(C)cc(O)cc2O)cc1`, the selectivity ratio in data set [1] was 13.8. The IC50 in [3] was above 5000 nM. Further, the Ratio EC50 in [4] was found to be 1.04. The EC50 was determined as 55 nM in data set [6] and 60 nM in [7]. Besides, in data set [8], the CC50 worked out at 760 nM.

As for `COC(=O)c1c(C)cc(OCCCCCCCCCCCCCC[n+]2ccc(/C=C/c3cc4c5c(c3O)CCCN5CCC4)cc2)cc1O`, the selectivity ratio in data set [1] stood at 43.6. Besides, the values for the EC50 in [2], in [6] and in [7] were 440 nM, 540 nM and 590 nM, respectively. In addition, in data set [3], the IC50 is 42 nM. Also, the results for the Ratio EC50 in data set [4] and in [5] were 1.1 and 0.81, respectively. Besides, in data set [8], the CC50 amounted to 23600 nM.

In the case of `Cc1c(Cl)c(O)cc(O)c1C(=O)OCCCCCCCCCCCCCCBr`, the selectivity ratio in data set [1] is 8.2. For the same compound, the values for the EC50 in data set [2], in data set [6] and in data set [7] were 13100 nM, 6840 nM and 10100 nM, respectively. Moreover, the IC50 in data set [3] is 750 nM. In addition, the results for the Ratio EC50 in [4] and in data set [5] were 1.48 and 1.91, respectively. Further, the CC50 in [8] is 55900 nM.

For the compound `Cc1cc(O)cc(OCCCCCCCCCCCCCC[n+]2ccc(/C=C/c3cc4c5c(c3O)CCCN5CCC4)cc2)c1.[Br-]`, the Drug uptake entry in [9] is reported as “Active”. In addition, the selectivity ratio in data set [1] amounted to 44.1. Also, the EC50 in data set [2] was determined as 430 nM; in [6], 500 nM; in data set [7] it was 630 nM. Moreover, the 50% inhibitory concentration (IC50) in [3] was determined as 145 nM. The Ratio EC50 in [4] turned out to be 1.25; in data set [5] it was 0.85. The CC50 in data set [8] is 22200 nM.

`Cc1cc[n+](CCCCCCCCCCCCCCOC(=O)c2c(C)c(Cl)c(O)c(Cl)c2O)cc1`: in data set [1], the selectivity ratio stood at 1.7. Besides, the IC50 in [3] was 910 nM. Also, in data set [4], the Ratio EC50 is 1.03. In addition, the EC50 in [6] was 2550 nM; in [7], 2640 nM. In addition, in data set [8], the CC50 was determined as 4400 nM.

For `Cc1cc[n+](CCCCCCCCCCCCCCOc2cc(C)c(C(=O)O)c(O)c2)cc1`, the selectivity ratio in data set [1] was above 10. This compound also registered an EC50 in [2] of 16600 nM. For the same compound, the IC50 in data set [3] turned out to be 1800 nM. For the same compound, the Ratio EC50 in [5] stood at 0.84. Moreover, in data set [8], the CC50 is above 20000 nM.

With `N=C(N)c1ccc(OCCCCCOc2ccc(C(=N)N)cc2)cc1` [PENTAMIDINE], the results for the concentration for a half-maximal effect (EC50) in data set [2], in data set [6] and in data set [7] were 34 nM, 4.9 nM and 500 nM, respectively. Besides, the Ratio EC50 was found to be 102 in data set [4] and 6.9 in [5].

On to `Oc1c(/C=C/c2cc[n+](CCCCCCCCCCCCCCBr)cc2)cc2c3c1CCCN3CCC2.[Br-]`, for which the selectivity ratio in data set [1] turned out to be 62.6. The concentration giving a half-maximal response (EC50) turned out to be 340 nM in data set [2], 430 nM in data set [6] and 490 nM in [7]. The IC50 in data set [3] is above 5000 nM. In addition, the Ratio EC50 in data set [4] stood at 1.16; in [5], 0.79. Further, the Drug uptake result in data set [13] and in data set [14] was “Not Active” throughout. The CC50 in data set [8] amounted to 26700 nM.
